In ChEMBL document CHEMBL1143014, “Cytotoxic activity of some natural and synthetic ent-kauranes” (J Nat Prod, 2007):

Key:
Type in all cases: cell-based
1A9 = test: Cytotoxicity against human 1A9 cells after 72 hrs; conditions: for Activity: human, 1a9, 72 h; for EC50: Homo sapiens, 1A9, 72 h
Method in brief: (§1)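 Sulforhodamine B assay run per the NCI procedure. Cells grown at 37 °C, humidified 5% CO2, in RPMI-1640 with 25 mM HEPES, […], 10% (v/v) FBS and 100 µg/mL kanamycin. Compounds dissolved in DMSO (final ≤1% v/v) and applied continuously for 72 h. EC50 is the concentration cutting cell number by 50%, interpolated from dose-response data. Assays run in triplicate. Doxorubicin served as positive control.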

[1] = Cytotoxicity against human multidrug-resistant KB-VIN cells after 72 hrs; conditions: for Activity: human, kb-vin; for EC50: Homo sapiens, KBVIN; method in brief: as §1
PC-3 = test: Cytotoxicity against human PC3 cells after 72 hrs; conditions: for Activity: human, pc-3, 72 h; for EC50: Homo sapiens, PC-3, 72 h; method in brief: as §1
A549 = test: Cytotoxicity against human A549 cells after 72 hrs; conditions: for Activity: human, a549, 72 h; for EC50: Homo sapiens, A549, 72 h; method in brief: as §1
MCF7 = test: Cytotoxicity against human MCF7 cells after 72 hrs; conditions: for Activity: human, mcf7, 72 h; for EC50: Homo sapiens, MCF7, 72 h; method in brief: as §1
KB = test: Cytotoxicity against human KB cells after 72 hrs; conditions: for Activity: human, kb; for EC50: Homo sapiens, KB; method in brief: as §1

## C=C1[C@@H]2CC[C@@H]3[C@@](CCC4[C@H](C(=O)O)C[C@@H](O)C[C@]43C)(C2)[C@@H]1O (some centres not stated) [ATRACTYLIGENIN]
1A9
  Activity: Not Active
[1]
  Activity: Not Active
PC-3
  Activity: Not Active
A549
  Activity: Not Active
MCF7
  Activity: Not Active
KB
  Activity: Not Active

## C=C1C(=O)[C@@]23CCC4[C@H](C(=O)OC)C[C@@H](OS(=O)(=O)c5ccc(C)cc5)C[C@@]4(C)[C@@H]2CC[C@@H]1C3 (some centres not stated)
1A9
  EC50: 0.5 µM
[1]
  EC50: 3.5 µM
PC-3
  EC50: 2.6 µM
A549
  EC50: 2.3 µM
MCF7
  EC50: 4.3 µM
KB
  EC50: 1.4 µM

## C=C1[C@@H]2CC[C@@H]3[C@@](CCC4[C@H](C(=O)OC)C[C@@H](O)C[C@]43C)(C2)[C@@H]1O (some centres not stated) [ATRACTYLIGENIN METHYL ESTER]
1A9
  Activity: Not Active
[1]
  Activity: Not Active
PC-3
  Activity: Not Active
A549
  Activity: Not Active
MCF7
  Activity: Not Active
KB
  Activity: Not Active

## C=C1C(=O)[C@@]23CCC4[C@H](C(=O)OC)CC(=O)C[C@@]4(C)[C@@H]2CC[C@@H]1C3 (some centres not stated) [ATRACTYLIGENIN METHYL ESTER]
1A9
  EC50: 0.2 µM
[1]
  EC50: 1.6 µM
PC-3
  EC50: 1.1 µM
A549
  EC50: 3.4 µM
MCF7
  EC50: 1 µM
KB
  EC50: 1.6 µM

## C=C1C(=O)[C@@]23CCC4[C@H](C(=O)OC)C[C@@H](O)C[C@@]4(C)[C@@H]2CC[C@@H]1C3 (some centres not stated)
1A9
  EC50: 0.3 µM
[1]
  EC50: 2.6 µM
PC-3
  EC50: 4 µM
A549
  EC50: 1 µM
MCF7
  EC50: 2 µM
KB
  EC50: 1.5 µM

## C=C1[C@@H]2CC[C@@H]3[C@@](CCC4[C@H](C(=O)OC)C/C(=N\NS(=O)(=O)c5ccc(C)cc5)C[C@]43C)(C2)[C@@H]1O (some centres not stated)
1A9
  EC50: 7.5 µM
[1]
  EC50: 20.4 µM
PC-3
  EC50: 15.8 µM
A549
  EC50: 24.5 µM
MCF7
  EC50: 18 µM
KB
  EC50: 18.1 µM

## C=C1C(=O)[C@@]23CCC4[C@H](C(=O)OC)C[C@@H](OC(C)=O)C[C@@]4(C)[C@@H]2CC[C@@H]1C3 (some centres not stated)
1A9
  EC50: 0.5 µM
[1]
  EC50: 4 µM
PC-3
  EC50: 1.4 µM
A549
  EC50: 3.3 µM
MCF7
  EC50: 0.9 µM
KB
  EC50: 3.6 µM

## C=C1C(=O)[C@@]23CCC4[C@H](C(=O)OC)C[C@@H](OC(=O)c5ccc6c(c5)OCO6)C[C@@]4(C)[C@@H]2CC[C@@H]1C3 (some centres not stated)
1A9
  EC50: 3 µM
[1]
  EC50: 3 µM
PC-3
  EC50: 9.2 µM
A549
  EC50: 19 µM
MCF7
  EC50: 21.4 µM
KB
  EC50: 1.1 µM

## C=C1C(=O)[C@@]23CCC4[C@H](C(=O)OC)C[C@@H](OC(=O)[C@H](O)[C@@H](NC(=O)c5ccccc5)c5ccccc5)C[C@@]4(C)[C@@H]2CC[C@@H]1C3 (some centres not stated)
1A9
  EC50: 0.4 µM
[1]
  EC50: 3.5 µM
PC-3
  EC50: 0.6 µM
A549
  EC50: 1.7 µM
MCF7
  EC50: 1.5 µM
KB
  EC50: 2.6 µM

## COc1cccc2c1C(=O)c1c(O)c3c(c(O)c1C2=O)C[C@@](O)(C(=O)CO)C[C@@H]3O[C@H]1C[C@H](N)[C@H](O)[C@H](C)O1 [DOXORUBICIN]
1A9
  EC50: 0.1 µM
[1]
  EC50: 1.7 µM
PC-3
  EC50: 2 µM
A549
  EC50: 0.9 µM
MCF7
  EC50: 0.2 µM
KB
  EC50: 0.4 µM

## C=C1C(=O)[C@@]23CCC4[C@H](C(=O)OC)CCC[C@@]4(C)[C@@H]2CC[C@@H]1C3 (some centres not stated)
1A9
  EC50: 0.7 µM
[1]
  EC50: 1.3 µM
PC-3
  EC50: 3.1 µM
A549
  EC50: 4.4 µM
MCF7
  EC50: 5 µM
KB
  EC50: 1.3 µM

## C=C1C(=O)[C@@]23CCC4[C@H](C(=O)OC)C[C@@H](OC(=O)[C@@H]5OC(c6ccccc6)=N[C@H]5c5ccccc5)C[C@@]4(C)[C@@H]2CC[C@@H]1C3 (some centres not stated)
1A9
  EC50: 1.8 µM
[1]
  EC50: 4.8 µM
PC-3
  EC50: 2.2 µM
A549
  EC50: 2.2 µM
MCF7
  EC50: 11.8 µM
KB
  EC50: 3 µM
